According to ChEMBL document CHEMBL1140898, “Targeting the fatty acid biosynthesis enzyme, beta-ketoacyl-acyl carrier protein synthase III (PfKASIII), in the identification of novel antimalarial agents” (J Med Chem, 2009):

Tested on: Plasmodium falciparum
Assay: Antimalarial activity against Plasmodium falciparum TM91C235 by [3H]hypoxanthine uptake
Assay type: functional, organism-based
Details: not given

SMILES	IC50
CC(C)(C)S(=O)(=O)CC(=O)c1ccc(Cl)cc1Cl	> 204 µM
O=S(=O)(c1ccc(O)cc1)c1cc(Cl)ccc1O	80.8 µM
Nc1nc(O)c2cc(S(=O)(=O)c3ccc4ccccc4c3)ccc2n1	1.4 µM
Cc1cc(O)c(O)c(S(=O)(=O)c2ccc(N)cc2)c1	3.4 µM
Cc1ccc(S(=O)(=O)c2ccccc2)cc1	112 µM
Cc1ccc(S(=O)(=O)c2cc(O)ccc2O)cc1	60.5 µM
CC(C)c1ccc(S(=O)(=O)c2ccc(C(C)C)cc2)cc1	32.7 µM
Cc1ccc(S(=O)(=O)c2ccc3ccccc3c2)cc1	> 230 µM
O=S(=O)(c1cccc(S(=O)(=O)c2cc(O)ccc2O)c1)c1cc(O)ccc1O	4.5 µM
CC(=O)Nc1ccc(S(=O)(=O)c2ccc(NC(=O)c3ccccc3O)cc2)cc1	31.7 µM
Nc1ccc(S(=O)(=O)c2cc(O)ccc2O)cc1	5.3 µM
Nc1ncc(S(=O)(=O)c2ccc(NO)cc2)s1	> 55.3 µM

Tested on: Plasmodium falciparum
Assay: Antimalarial activity against […] by [3H]hypoxanthine uptake
Assay type: functional, organism-based
Details: not given

SMILES	IC50
COc1ncnc(NS(=O)(=O)c2ccc(N)cc2)c1OC [SULFADOXINE]	0.04 µM
C/C(=C/c1ccccc1)S(=O)(=O)c1ccccc1	28 µM
CC(C)(C)S(=O)(=O)CC(=O)c1ccc(Cl)cc1Cl	45.3 µM
NC1CCC(S(=O)(=O)c2cc(O)c3ccccc3c2O)CC1 (centres undefined)	3.9 µM
O=S(=O)(c1ccc(O)cc1)c1cc(Cl)ccc1O	38.6 µM
Nc1nc(O)c2cc(S(=O)(=O)c3ccc4ccccc4c3)ccc2n1	0.43 µM
Cc1cc(O)c(O)c(S(=O)(=O)c2ccc(N)cc2)c1	19.7 µM
Cc1ccc(S(=O)(=O)c2ccccc2)cc1	35.7 µM
Cc1ccc(S(=O)(=O)c2cc(O)ccc2O)cc1	37.8 µM
Cc1ccc(S(=O)(=O)c2cc(O)c3ccccc3c2O)cc1	3.6 µM
Cc1cccc(C)c1/C=C/S(=O)(=O)c1ccccc1	> 50.1 µM
CC(C)c1ccc(S(=O)(=O)c2ccc(C(C)C)cc2)cc1	18.5 µM
Oc1ccc2ccccc2c1SSc1c(O)ccc2ccccc12	7.2 µM
Cc1ccc(S(=O)(=O)c2ccc3ccccc3c2)cc1	> 230 µM
c1ccc(SSc2ccccc2)cc1	5 µM
O=S(=O)(c1cccc(S(=O)(=O)c2cc(O)ccc2O)c1)c1cc(O)ccc1O	26 µM
Cc1ccc(S/C=C/S(=O)(=O)Cc2ccccc2)cc1	3 µM
CCCCS(=O)(=O)CCOC(=O)c1ccc([N+](=O)[O-])cc1	> 41.2 µM
O=S(=O)(Nc1cccc(Cl)c1)c1ccccc1	> 49.9 µM
CC(=O)Nc1ccc(S(=O)(=O)c2ccc(NC(=O)c3ccccc3O)cc2)cc1	29.2 µM
Nc1ccc(S(=O)(=O)c2cc(O)ccc2O)cc1	0.79 µM
Nc1ncc(S(=O)(=O)c2ccc(NO)cc2)s1	0.3 µM

Tested on: Plasmodium falciparum
Assay: Antimalarial activity against […] by [3H]hypoxanthine uptake
Assay type: functional, organism-based
Details: not given

SMILES	IC50
COc1ncnc(NS(=O)(=O)c2ccc(N)cc2)c1OC [SULFADOXINE]	6.1 µM
C/C(=C/c1ccccc1)S(=O)(=O)c1ccccc1	> 50.1 µM
CC(C)(C)S(=O)(=O)CC(=O)c1ccc(Cl)cc1Cl	84.1 µM
NC1CCC(S(=O)(=O)c2cc(O)c3ccccc3c2O)CC1 (centres undefined)	20.4 µM
O=S(=O)(c1ccc(O)cc1)c1cc(Cl)ccc1O	45.7 µM
Nc1nc(O)c2cc(S(=O)(=O)c3ccc4ccccc4c3)ccc2n1	1.2 µM
Cc1cc(O)c(O)c(S(=O)(=O)c2ccc(N)cc2)c1	23.6 µM
Cc1ccc(S(=O)(=O)c2ccccc2)cc1	68.9 µM
Cc1ccc(S(=O)(=O)c2cc(O)ccc2O)cc1	64.3 µM
Cc1ccc(S(=O)(=O)c2cc(O)c3ccccc3c2O)cc1	3.2 µM
Cc1cccc(C)c1/C=C/S(=O)(=O)c1ccccc1	> 50.1 µM
CC(C)c1ccc(S(=O)(=O)c2ccc(C(C)C)cc2)cc1	23.5 µM
Oc1ccc2ccccc2c1SSc1c(O)ccc2ccccc12	6.6 µM
Cc1ccc(S(=O)(=O)c2ccc3ccccc3c2)cc1	> 230 µM
c1ccc(SSc2ccccc2)cc1	6.7 µM
O=S(=O)(c1cccc(S(=O)(=O)c2cc(O)ccc2O)c1)c1cc(O)ccc1O	7.1 µM
Cc1ccc(S/C=C/S(=O)(=O)Cc2ccccc2)cc1	5.8 µM
CCCCS(=O)(=O)CCOC(=O)c1ccc([N+](=O)[O-])cc1	> 41.2 µM
O=S(=O)(Nc1cccc(Cl)c1)c1ccccc1	> 49.9 µM
CC(=O)Nc1ccc(S(=O)(=O)c2ccc(NC(=O)c3ccccc3O)cc2)cc1	20.7 µM
Nc1ccc(S(=O)(=O)c2cc(O)ccc2O)cc1	3.6 µM
Nc1ncc(S(=O)(=O)c2ccc(NO)cc2)s1	> 55.3 µM

Tested on: not listed separately
Assay: Inhibition of Plasmodium falciparum KAS3 expressed in Escherichia coli assessed as transfer of [1-14C]acetyl-CoA to [1-14C]acetyl-ACP
Details: not given
Method in brief: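 Recombinant 6xHIS-tagged P. falciparum KASIII and 6xHIS-ACP expressed in E. coli and purified. Radiometric filter assay of [1-14C]-acetyl-CoA transfer to ACP, 25 min at 37 °C, quenched with 10% TCA. Product captured on P81 cellulose filters, washed with TCA and counted by scintillation. […] IC50 by variable-slope nonlinear regression, curves accepted at R2 >0.80.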

SMILES	IC50
COc1ncnc(NS(=O)(=O)c2ccc(N)cc2)c1OC [SULFADOXINE]	> 1000 µM
C/C(=C/c1ccccc1)S(=O)(=O)c1ccccc1	165 µM
CC(C)(C)S(=O)(=O)CC(=O)c1ccc(Cl)cc1Cl	62.9 µM
NC1CCC(S(=O)(=O)c2cc(O)c3ccccc3c2O)CC1 (centres undefined)	0.44 µM
O=S(=O)(c1ccc(O)cc1)c1cc(Cl)ccc1O	115 µM
Nc1nc(O)c2cc(S(=O)(=O)c3ccc4ccccc4c3)ccc2n1	18.3 µM
Cc1cc(O)c(O)c(S(=O)(=O)c2ccc(N)cc2)c1	27.2 µM
Cc1ccc(S(=O)(=O)c2ccccc2)cc1	158 µM
Cc1ccc(S(=O)(=O)c2cc(O)ccc2O)cc1	193 µM
Cc1ccc(S(=O)(=O)c2cc(O)c3ccccc3c2O)cc1	0.38 µM
Cc1cccc(C)c1/C=C/S(=O)(=O)c1ccccc1	448 µM
CC(C)c1ccc(S(=O)(=O)c2ccc(C(C)C)cc2)cc1	22.5 µM
Oc1ccc2ccccc2c1SSc1c(O)ccc2ccccc12	0.13 µM
Cc1ccc(S(=O)(=O)c2ccc3ccccc3c2)cc1	53.7 µM
c1ccc(SSc2ccccc2)cc1	0.65 µM
O=S(=O)(c1cccc(S(=O)(=O)c2cc(O)ccc2O)c1)c1cc(O)ccc1O	38.2 µM
Cc1ccc(S/C=C/S(=O)(=O)Cc2ccccc2)cc1	0.52 µM
CCCCS(=O)(=O)CCOC(=O)c1ccc([N+](=O)[O-])cc1	0.32 µM
O=S(=O)(Nc1cccc(Cl)c1)c1ccccc1	195 µM
CC(=O)Nc1ccc(S(=O)(=O)c2ccc(NC(=O)c3ccccc3O)cc2)cc1	48.1 µM
Nc1ccc(S(=O)(=O)c2cc(O)ccc2O)cc1	63.8 µM
Nc1ncc(S(=O)(=O)c2ccc(NO)cc2)s1	22 µM

Tested on: not listed separately
Assay: Cytotoxicity against mouse J774.G8 cells after 72 hrs by MTS assay
Assay type: cell-based
Details: not given
Method in brief: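 Murine J774 macrophage subclone G8 grown in DMEM with 10% fetal calf serum, 2 mM L-glutamine, 50 μg/mL gentamicin, 5% CO2, 37 °C. Seeded at 1 × 10^4 cells/well and left 24 h. Compound dilutions in medium or vehicle added, then 72 h exposure. MTS tetrazolium added for 1–2 h at 37 °C, OD read at 490 nm. Vehicle control values subtracted.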

SMILES	IC50
COc1ncnc(NS(=O)(=O)c2ccc(N)cc2)c1OC [SULFADOXINE]	> 1610 µM
C/C(=C/c1ccccc1)S(=O)(=O)c1ccccc1	205 µM
CC(C)(C)S(=O)(=O)CC(=O)c1ccc(Cl)cc1Cl	> 1620 µM
NC1CCC(S(=O)(=O)c2cc(O)c3ccccc3c2O)CC1 (centres undefined)	105 µM
O=S(=O)(c1ccc(O)cc1)c1cc(Cl)ccc1O	107 µM
Nc1nc(O)c2cc(S(=O)(=O)c3ccc4ccccc4c3)ccc2n1	> 2850 µM
Cc1cc(O)c(O)c(S(=O)(=O)c2ccc(N)cc2)c1	27.6 µM
Cc1ccc(S(=O)(=O)c2ccccc2)cc1	134 µM
Cc1ccc(S(=O)(=O)c2cc(O)ccc2O)cc1	> 1890 µM
Cc1ccc(S(=O)(=O)c2cc(O)c3ccccc3c2O)cc1	> 3180 µM
Cc1cccc(C)c1/C=C/S(=O)(=O)c1ccccc1	706 µM
CC(C)c1ccc(S(=O)(=O)c2ccc(C(C)C)cc2)cc1	7.3 µM
Oc1ccc2ccccc2c1SSc1c(O)ccc2ccccc12	> 1430 µM
Cc1ccc(S(=O)(=O)c2ccc3ccccc3c2)cc1	> 1770 µM
c1ccc(SSc2ccccc2)cc1	124 µM
O=S(=O)(c1cccc(S(=O)(=O)c2cc(O)ccc2O)c1)c1cc(O)ccc1O	> 1180 µM
Cc1ccc(S/C=C/S(=O)(=O)Cc2ccccc2)cc1	0.85 µM
CCCCS(=O)(=O)CCOC(=O)c1ccc([N+](=O)[O-])cc1	33.6 µM
O=S(=O)(Nc1cccc(Cl)c1)c1ccccc1	31.3 µM
CC(=O)Nc1ccc(S(=O)(=O)c2ccc(NC(=O)c3ccccc3O)cc2)cc1	> 1620 µM
Nc1ccc(S(=O)(=O)c2cc(O)ccc2O)cc1	> 1890 µM

Tested on: not listed separately
Assay: Therapeutic index, ratio of IC50 for mice (Mus musculus) J774.G8 cells to IC50 for chloroquine-resistant Plasmodium falciparum W2
Details: J774.G8 cells versus Plasmodium falciparum W2

SMILES	selectivity ratio
COc1ncnc(NS(=O)(=O)c2ccc(N)cc2)c1OC [SULFADOXINE]	> 269
C/C(=C/c1ccccc1)S(=O)(=O)c1ccccc1	< 4.1
CC(C)(C)S(=O)(=O)CC(=O)c1ccc(Cl)cc1Cl	> 19.3
NC1CCC(S(=O)(=O)c2cc(O)c3ccccc3c2O)CC1 (centres undefined)	5.3
O=S(=O)(c1ccc(O)cc1)c1cc(Cl)ccc1O	2.3
Nc1nc(O)c2cc(S(=O)(=O)c3ccc4ccccc4c3)ccc2n1	> 2850
Cc1cc(O)c(O)c(S(=O)(=O)c2ccc(N)cc2)c1	1.2
Cc1ccc(S(=O)(=O)c2ccccc2)cc1	1.9
Cc1ccc(S(=O)(=O)c2cc(O)ccc2O)cc1	> 29.6
Cc1ccc(S(=O)(=O)c2cc(O)c3ccccc3c2O)cc1	> 1060
Cc1cccc(C)c1/C=C/S(=O)(=O)c1ccccc1	< 14
CC(C)c1ccc(S(=O)(=O)c2ccc(C(C)C)cc2)cc1	0.3
Oc1ccc2ccccc2c1SSc1c(O)ccc2ccccc12	> 204
c1ccc(SSc2ccccc2)cc1	12.4
O=S(=O)(c1cccc(S(=O)(=O)c2cc(O)ccc2O)c1)c1cc(O)ccc1O	> 169
Cc1ccc(S/C=C/S(=O)(=O)Cc2ccccc2)cc1	0.15
CCCCS(=O)(=O)CCOC(=O)c1ccc([N+](=O)[O-])cc1	< 0.83
O=S(=O)(Nc1cccc(Cl)c1)c1ccccc1	< 0.62
CC(=O)Nc1ccc(S(=O)(=O)c2ccc(NC(=O)c3ccccc3O)cc2)cc1	> 77
Nc1ccc(S(=O)(=O)c2cc(O)ccc2O)cc1	> 472
